In brackets after ≈: the same amount, converted by molar mass.

The subject of assay [1] is Human immunodeficiency virus 1. Put plainly: Ex vivo antiviral activity in H9 T-lymphoid cells infected with HIV-1(IIIB). As to conditions: read-out: MIC100. Type of assay: functional. The essentials: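 Human H9 T-lymphoid cells acutely infected with HIV-1 IIIB isolate, MOI 0.01; compound added in DMSO at time of infection, refreshed every 2–3 days when culture sampled and half the medium replaced. Spread read by indirect immunofluorescence (anti-HIV-1 human serum primary antibody) at 14 days; MIC100 = minimum concentration completely preventing spread of infection through the culture, in nM.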

In assay [2] the target is Human immunodeficiency virus type 1 protease (Human immunodeficiency virus 1, UniProt Q72874). Description: Inhibition of HIV-1 protease.

As to `CC(C)(C)OC(=O)N[C@@H](Cc1ccccc1)[C@@H](O)C[C@@H](C/C=C/c1ccc(O)cc1)C(=O)N[C@H]1c2ccccc2C[C@H]1O`, in assay [1], the MIC was 0.2 µM (≈ 0.117 µg/mL). In addition, the IC50 in assay [2] turned out to be 0.17 nM.

In the case of `CC(C)C[C@H](NC(=O)[C@H](Cc1ccccc1)C[C@H](O)[C@H](Cc1ccccc1)NC(=O)OC(C)(C)C)C(=O)N[C@@H](Cc1ccccc1)C(N)=O`, the MIC in assay [1] stood at 3 µM (≈ 2.02 µg/mL). In assay [2], this molecule came in with an IC50 of 0.42 nM.

Take `CC(C)(C)OC(=O)N[C@@H](Cc1ccccc1)[C@@H](O)C[C@@H](Cc1ccc(C(C)(C)C)cc1)C(=O)N[C@H]1c2ccccc2C[C@H]1O`: the MIC in assay [1] worked out at 0.2 µM (≈ 0.12 µg/mL). The molecule further gave an IC50 in assay [2] of 0.27 nM.

As for `CC(C)(C)OC(=O)N[C@@H](Cc1ccccc1)[C@@H](O)C[C@@H](Cc1ccc(S(C)(=O)=O)cc1)C(=O)N[C@H]1c2ccccc2C[C@H]1O`, half-maximal inhibition in assay [2] (IC50) was put at 0.17 nM.

On to `CC(C)(C)OC(=O)N[C@@H](Cc1ccccc1)[C@@H](O)C[C@@H](Cc1ccc(CCC[N+](C)(C)C)cc1)C(=O)N[C@H]1c2ccccc2C[C@H]1O`, for which the MIC in assay [1] stood at 0.1 µM. The molecule further returned an IC50 in assay [2] of 0.91 nM.

In the case of `CC(C)(C)OC(=O)N[C@@H](Cc1ccccc1)[C@@H](O)C[C@@H](Cc1ccccc1)C(=O)N[C@H]1c2ccccc2C[C@H]1O`, the MIC in assay [1] turned out to be 0.4 µM (≈ 0.218 µg/mL). The molecule further displayed an IC50 in assay [2] of 0.23 nM.

In the case of `CC(C)(C)OC(=O)N[C@@H](Cc1ccccc1)[C@@H](O)C[C@@H](Cc1ccc(I)cc1)C(=O)N[C@H]1c2ccccc2C[C@H]1O`, it took 0.72 nM to reach half-maximal inhibition in assay [2] (IC50).

Take `CC(C)(C)OC(=O)N[C@@H](Cc1ccccc1)[C@@H](O)C[C@@H](Cc1ccc(N)cc1)C(=O)N[C@H]1c2ccccc2C[C@H]1O`: the MIC in assay [1] amounted to 0.2 µM (≈ 0.112 µg/mL). Further, in assay [2], the IC50 amounted to 0.31 nM.

`CC(C)(C)OC(=O)N[C@@H](Cc1ccccc1)[C@@H](O)C[C@@H](Cc1ccc(F)cc1)C(=O)N[C@H]1c2ccccc2C[C@H]1O` registered an IC50 in assay [2] of 0.44 nM.

In the case of `C[S+]([O-])c1ccc(C[C@H](C[C@H](O)[C@H](Cc2ccccc2)NC(=O)OC(C)(C)C)C(=O)N[C@H]2c3ccccc3C[C@H]2O)cc1` (stereo partly specified), in assay [2], the IC50 was 0.51 nM.

Regarding `CC[C@H](C[C@H](O)[C@H](Cc1ccccc1)NC(=O)OC(C)(C)C)C(=O)N[C@H]1c2ccccc2C[C@H]1O`, half-maximal inhibition in assay [2] (IC50) was put at 34.7 nM.

As to `CC(C)C[C@H](NC(=O)[C@H](C)C[C@H](O)[C@H](Cc1ccccc1)NC(=O)OC(C)(C)C)C(=O)N[C@@H](Cc1ccccc1)C(N)=O`, the IC50 in assay [2] is 6 nM.

For `CC(C)C[C@H](NC(=O)[C@H](Cc1cccc2ccccc12)C[C@H](O)[C@H](Cc1ccccc1)NC(=O)OC(C)(C)C)C(=O)N[C@@H](Cc1ccccc1)C(N)=O`, the midpoint of inhibition in assay [2], the IC50, lay at 1.2 nM.

`CN(C)Cc1ccc(C[C@H](C[C@H](O)[C@H](Cc2ccccc2)NC(=O)OC(C)(C)C)C(=O)N[C@H]2c3ccccc3C[C@H]2O)cc1` returned an IC50 in assay [2] of 1.4 nM.

Take `CC(C)(C)OC(=O)N[C@@H](Cc1ccccc1)[C@@H](O)C[C@@H](C/C=C/c1ccccc1)C(=O)N[C@H]1c2ccccc2C[C@H]1O`: the MIC in assay [1] amounted to 0.4 µM (≈ 0.228 µg/mL). In addition, the IC50 in assay [2] is 0.23 nM.

As to `COCCN(CCCc1ccc(C[C@H](C[C@H](O)[C@H](Cc2ccccc2)NC(=O)OC(C)(C)C)C(=O)N[C@H]2c3ccccc3C[C@H]2O)cc1)CCOC`, the MIC in assay [1] came to 0.2 µM (≈ 0.144 µg/mL). This molecule returned a half-inhibitory concentration (IC50) in assay [2] of 0.59 nM.

Consider `CC(C)(C)OC(=O)N[C@@H](Cc1ccccc1)[C@@H](O)C[C@@H](Cc1ccc(CCO)cc1)C(=O)N[C@H]1c2ccccc2C[C@H]1O`, for which the MIC in assay [1] worked out at 0.05 µM (≈ 0.0294 µg/mL). In assay [2], this molecule displayed an IC50 of 0.16 nM.

Consider `COCCOCOCCc1ccc(C[C@H](C[C@H](O)[C@H](Cc2ccccc2)NC(=O)OC(C)(C)C)C(=O)N[C@H]2c3ccccc3C[C@H]2O)cc1`, for which, in assay [1], the MIC turned out to be 0.1 µM (≈ 0.0677 µg/mL). This molecule registered an IC50 in assay [2] of 0.13 nM.

In the case of `C[C@H](C[C@H](O)[C@H](Cc1ccccc1)NC(=O)OC(C)(C)C)C(=O)N[C@H]1c2ccccc2C[C@H]1O`, in assay [2], the IC50 turned out to be 62.7 nM.

In the case of `CC(C)C[C@H](NC(=O)[C@H](Cc1ccc(-c2ccccc2)cc1)C[C@H](O)[C@H](Cc1ccccc1)NC(=O)OC(C)(C)C)C(=O)N[C@@H](Cc1ccccc1)C(N)=O`, in assay [2], the IC50 came out at 0.43 nM.

In assay [2], `CC(C)(C)OC(=O)N[C@@H](Cc1ccccc1)[C@@H](O)C[C@@H](Cc1ccc(C(F)(F)F)cc1)C(=O)N[C@H]1c2ccccc2C[C@H]1O` returned a half-inhibitory concentration (IC50) of 0.26 nM.

Molecule `CC(C)C[C@H](NC(=O)[C@H](CCCc1ccccc1)C[C@H](O)[C@H](Cc1ccccc1)NC(=O)OC(C)(C)C)C(=O)N[C@@H](Cc1ccccc1)C(N)=O` gave an IC50 in assay [2] of 0.36 nM.

Regarding `CC(C)(C)OC(=O)N[C@@H](Cc1ccccc1)[C@@H](O)C[C@@H](CCc1cnc2ccccc2n1)C(=O)N[C@H]1c2ccccc2C[C@H]1O`, 0.17 nM corresponded to half-maximal inhibition in assay [2] (IC50).

For the molecule `CC(C)(C)OC(=O)N[C@@H](Cc1ccccc1)[C@@H](O)C[C@@H](Cc1ccc(CN2CCOCC2)cc1)C(=O)N[C@H]1c2ccccc2C[C@H]1O`, the MIC in assay [1] worked out at 0.1 µM (≈ 0.0644 µg/mL). In assay [2], half-maximal inhibition (IC50) required 1.15 nM.

Consider `CC(C)(C)OC(=O)N[C@@H](Cc1ccccc1)[C@@H](O)C[C@@H](Cc1ccc(CO)cc1)C(=O)N[C@H]1c2ccccc2C[C@H]1O`, for which the IC50 in assay [2] was found to be 0.17 nM.

As for `CC(C)(C)OC(=O)N[C@@H](Cc1ccccc1)[C@@H](O)C[C@@H](C/C=C/c1ccc(OCCN2CCOCC2)cc1)C(=O)N[C@H]1c2ccccc2C[C@H]1O`, the MIC in assay [1] came out at 0.05 µM (≈ 0.035 µg/mL).

Molecule `CC(C)(C)OC(=O)N[C@@H](Cc1ccccc1)[C@@H](O)C[C@@H](Cc1ccc([N+](=O)[O-])cc1)C(=O)N[C@H]1c2ccccc2C[C@H]1O` displayed an IC50 in assay [2] of 0.27 nM.

As for `COC(CCc1ccc(C[C@H](C[C@H](O)[C@H](Cc2ccccc2)NC(=O)OC(C)(C)C)C(=O)N[C@H]2c3ccccc3C[C@H]2O)cc1)OC`, the midpoint of inhibition in assay [2], the IC50, lay at 0.08 nM.

In the case of `CC(C)C[C@H](NC(=O)[C@H](C/C=C/c1ccccc1)C[C@H](O)[C@H](Cc1ccccc1)NC(=O)OC(C)(C)C)C(=O)N[C@@H](Cc1ccccc1)C(N)=O`, in assay [1], the MIC was 6 µM (≈ 4.19 µg/mL). The IC50 in assay [2] is 0.23 nM.

In the case of `CSc1ccc(C[C@H](C[C@H](O)[C@H](Cc2ccccc2)NC(=O)OC(C)(C)C)C(=O)N[C@H]2c3ccccc3C[C@H]2O)cc1`, in assay [2], the midpoint of inhibition, the IC50, lay at 0.22 nM.

With `CC(C)(C)OC(=O)N[C@@H](Cc1ccccc1)[C@@H](O)C[C@@H](Cc1c(F)c(F)c(F)c(F)c1F)C(=O)N[C@H]1c2ccccc2C[C@H]1O`, 0.6 nM corresponded to half-maximal inhibition in assay [2] (IC50).

Turning to `CC(C)(C)OC(=O)N[C@@H](Cc1ccccc1)[C@@H](O)C[C@@H](Cc1ccc(CCCO)cc1)C(=O)N[C@H]1c2ccccc2C[C@H]1O`, in assay [1], the MIC is 0.05 µM (≈ 0.0301 µg/mL). The same molecule yielded an IC50 in assay [2] of 0.1 nM.

The molecule `CN(C)CCCc1ccc(C[C@H](C[C@H](O)[C@H](Cc2ccccc2)NC(=O)OC(C)(C)C)C(=O)N[C@H]2c3ccccc3C[C@H]2O)cc1` gave an IC50 in assay [2] of 0.6 nM.

As for `CC(C)(C)OC(=O)N[C@@H](Cc1ccccc1)[C@@H](O)C[C@@H](Cc1ccc(O)cc1)C(=O)N[C@H]1c2ccccc2C[C@H]1O`, the MIC in assay [1] was 0.05 µM (≈ 0.028 µg/mL).

In assay [2], `CC(C)(C)OC(=O)N[C@@H](Cc1ccccc1)[C@@H](O)C[C@@H](Cc1ccc(CCCN2CCSCC2)cc1)C(=O)N[C@H]1c2ccccc2C[C@H]1O` gave an IC50 of 1 nM.

In assay [2], `CC(C)(C)OC(=O)N[C@@H](Cc1ccccc1)[C@@H](O)C[C@@H](Cc1cccc(O)c1)C(=O)N[C@H]1c2ccccc2C[C@H]1O` came in with an IC50 of 0.21 nM. This IC50 lies about 4.8-fold lower than the previous one.

In turn, `CCCCCCCCCCCCCCC[C@H](C[C@H](O)[C@H](Cc1ccccc1)NC(=O)OC(C)(C)C)C(=O)N[C@H]1c2ccccc2C[C@H]1O` had an IC50 in assay [2] of more than 3000 nM.

As for `COCCOCOCCCc1ccc(C[C@H](C[C@H](O)[C@H](Cc2ccccc2)NC(=O)OC(C)(C)C)C(=O)N[C@H]2c3ccccc3C[C@H]2O)cc1`, in assay [1], the MIC came out at 0.05 µM (≈ 0.0345 µg/mL). In assay [2], this molecule showed an IC50 of 0.07 nM.

With `Cc1ccc(C[C@H](C[C@H](O)[C@H](Cc2ccccc2)NC(=O)OC(C)(C)C)C(=O)N[C@H]2c3ccccc3C[C@H]2O)cc1`, the MIC in assay [1] was found to be 0.2 µM (≈ 0.112 µg/mL). This molecule came in with an IC50 in assay [2] of 0.29 nM.

In the case of `CC(C)(C)OC(=O)N[C@@H](Cc1ccccc1)[C@@H](O)C[C@@H](Cc1ccc(CCCN2CCOCC2)cc1)C(=O)N[C@H]1c2ccccc2C[C@H]1O`, the MIC in assay [1] was determined as 0.2 µM (≈ 0.134 µg/mL). Further, the midpoint of inhibition in assay [2], the IC50, lay at 0.43 nM.

The values are drawn from ChEMBL document CHEMBL1126244, “HIV-1 protease inhibitors based on hydroxyethylene dipeptide isosteres: an investigation into the role of the P1' side chain on structure-activity” (J Med Chem, 1992).
